Assay results: ChEMBL document CHEMBL3124849, “Total synthesis of burkholdacs A and B and 5,6,20-tri-epi-burkholdac A: HDAC inhibition and antiproliferative activity” (Eur J Med Chem, 2014)

Experiments:
[1] = Selectivity index, ratio of IC50 for mouse HDAC6 to IC50 for human HDAC1
In short: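 Ratio of HDAC6 IC50 to HDAC1 IC50. Both enzymes were FLAG-immunopurified from transfected 293T cells: human HDAC1 and mouse HDAC6. Each was assayed on Ac-KGLGK(Ac)-MCA with 100 µM DTT at 37 °C for 30 min, developed with trypsin, and AMC read by fluorescence. IC50s are means of ≥3 curves.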

[2] = tested on: SNB-75; assay: Cytotoxicity against human SNB75 cells by SRB assay; format: functional
In short: (§1)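 Tested at the Japanese Foundation for Cancer Research panel of 39 human cancer cell lines. Five concentrations per compound, spanning 10^-10 to 10^-6 M or 10^-8 to 10^-4 M. Growth measured by sulforhodamine B colorimetry. GI50 is the concentration giving 50% growth inhibition relative to control.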

[3] = tested on: ACHN; assay: Cytotoxicity against human ACHN cells by SRB assay; format: functional; in short: as §1
[4] = Cytotoxicity against human HBC4 cells by SRB assay; format: functional; in short: as §1
[5] = tested on: NCI-H23; assay: Cytotoxicity against human NCI-H23 cells by SRB assay; format: functional; in short: as §1
[6] = tested on: HCT-116; assay: Cytotoxicity against human HCT116 cells by SRB assay; format: functional; in short: as §1
[7] = Cytotoxicity against human MKN45 cells by SRB assay; format: functional; settings: MKN-45; in short: as §1
[8] = tested on: OVCAR-8; assay: Cytotoxicity against human OVCAR8 cells by SRB assay; format: functional; in short: as §1
[9] = biological target: T1, Histone deacetylase 1 (Homo sapiens, UniProt Q13547); assay: Inhibition of human HDAC1 expressed in human 293T cells using Ac-KGLGK(Ac)-MCA as substrate after 30 mins by fluorescence assay
T1 sequence (Q13547 whole entry): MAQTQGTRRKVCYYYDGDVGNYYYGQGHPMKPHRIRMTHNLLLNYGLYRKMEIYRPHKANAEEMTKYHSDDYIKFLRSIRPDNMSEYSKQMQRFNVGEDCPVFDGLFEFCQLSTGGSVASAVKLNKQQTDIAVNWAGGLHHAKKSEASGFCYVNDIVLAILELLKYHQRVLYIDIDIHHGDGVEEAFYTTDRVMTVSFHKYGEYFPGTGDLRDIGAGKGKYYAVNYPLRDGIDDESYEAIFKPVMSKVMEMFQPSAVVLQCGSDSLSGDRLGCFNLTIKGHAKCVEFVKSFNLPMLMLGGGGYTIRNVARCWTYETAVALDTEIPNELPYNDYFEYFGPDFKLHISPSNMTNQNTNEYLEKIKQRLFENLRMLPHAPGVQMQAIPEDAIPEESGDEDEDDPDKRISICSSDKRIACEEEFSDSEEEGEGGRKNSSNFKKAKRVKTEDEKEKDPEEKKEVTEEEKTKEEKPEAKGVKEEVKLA

[10] = tested on: HCC 2998; assay: Cytotoxicity against human HCC2998 cells by SRB assay; format: functional; in short: as §1
[11] = tested on: NCI-H522; assay: Cytotoxicity against human NCI-H522 cells by SRB assay; format: functional; in short: as §1
[12] = tested on: U-251; assay: Cytotoxicity against human U251 cells by SRB assay; format: functional; in short: as §1
[13] = Cytotoxicity against human MKN1 cells by SRB assay; format: functional; settings: MKN-1; in short: as §1
[14] = biological target: T1, Histone deacetylase 1; assay: Ratio of FK228 IC50 to compound IC50 for human HDAC1 expressed in human 293T cells; format: cell-based
In short: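 FLAG-tagged human HDAC1 was expressed transiently in 293T cells (pcDNA3-HDAC1), immunoprecipitated with anti-FLAG M2 and eluted with FLAG peptide. Enzyme was incubated with 2 mM stock Ac-KGLGK(Ac)-MCA in 20 mM Tris-HCl pH 8.0, 150 mM NaCl, 10% glycerol, 100 μM DTT, for 30 min at 37 °C. Trypsin then released AMC, read by fluorescence. IC50 is the mean of ≥3 dose-response curves; FK228 reference run alongside.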

[15] = tested on: St-4; assay: Cytotoxicity against human St-4 cells by SRB assay; format: functional; in short: as §1
[16] = Cytotoxicity against human HBC5 cells by SRB assay; format: functional; in short: as §1
[17] = tested on: SF-539; assay: Cytotoxicity against human SF539 cells by SRB assay; format: functional; in short: as §1
[18] = tested on: LOX IMVI; assay: Cytotoxicity against human LOXIMVI cells by SRB assay; format: functional; in short: as §1
[19] = tested on: SK-OV-3; assay: Cytotoxicity against human SKOV3 cells by SRB assay; format: functional; in short: as §1
[20] = tested on: MDA-MB-231; assay: Cytotoxicity against human MDA-MB-231 cells by SRB assay; format: functional; in short: as §1
[21] = tested on: SF-268; assay: Cytotoxicity against human SF268 cells by SRB assay; format: functional; in short: as §1
[22] = tested on: A549; assay: Cytotoxicity against human A549 cells by SRB assay; format: functional; in short: as §1
[23] = tested on: PC-3; assay: Cytotoxicity against human PC3 cells by SRB assay; format: functional; in short: as §1
[24] = Cytotoxicity against human DMS114 cells by SRB assay; format: functional; settings: DMS-114; in short: as §1
[25] = Cytotoxicity against human MKN74 cells by SRB assay; format: functional; settings: MKN-74; in short: as §1
[26] = Cytotoxicity against human MKN28 cells by SRB assay; format: functional; settings: MKN-28; in short: as §1
[27] = Cytotoxicity against human SNB78 cells by SRB assay; format: functional; settings: SNB-78; in short: as §1
[28] = tested on: HCT-15; assay: Cytotoxicity against human HCT15 cells by SRB assay; format: functional; in short: as §1
[29] = tested on: DU-145; assay: Cytotoxicity against human DU145 cells by SRB assay; format: functional; in short: as §1
[30] = tested on: OVCAR-3; assay: Cytotoxicity against human OVCAR3 cells by SRB assay; format: functional; in short: as §1
[31] = biological target: T2, Protein deacetylase HDAC6 (Mus musculus, UniProt Q9Z2V5); assay: Inhibition of mouse HDAC6 expressed in human 293T cells using Ac-KGLGK(Ac)-MCA as substrate after 30 mins by fluorescence assay; format: cell-based
T2 sequence (Q9Z2V5 whole entry): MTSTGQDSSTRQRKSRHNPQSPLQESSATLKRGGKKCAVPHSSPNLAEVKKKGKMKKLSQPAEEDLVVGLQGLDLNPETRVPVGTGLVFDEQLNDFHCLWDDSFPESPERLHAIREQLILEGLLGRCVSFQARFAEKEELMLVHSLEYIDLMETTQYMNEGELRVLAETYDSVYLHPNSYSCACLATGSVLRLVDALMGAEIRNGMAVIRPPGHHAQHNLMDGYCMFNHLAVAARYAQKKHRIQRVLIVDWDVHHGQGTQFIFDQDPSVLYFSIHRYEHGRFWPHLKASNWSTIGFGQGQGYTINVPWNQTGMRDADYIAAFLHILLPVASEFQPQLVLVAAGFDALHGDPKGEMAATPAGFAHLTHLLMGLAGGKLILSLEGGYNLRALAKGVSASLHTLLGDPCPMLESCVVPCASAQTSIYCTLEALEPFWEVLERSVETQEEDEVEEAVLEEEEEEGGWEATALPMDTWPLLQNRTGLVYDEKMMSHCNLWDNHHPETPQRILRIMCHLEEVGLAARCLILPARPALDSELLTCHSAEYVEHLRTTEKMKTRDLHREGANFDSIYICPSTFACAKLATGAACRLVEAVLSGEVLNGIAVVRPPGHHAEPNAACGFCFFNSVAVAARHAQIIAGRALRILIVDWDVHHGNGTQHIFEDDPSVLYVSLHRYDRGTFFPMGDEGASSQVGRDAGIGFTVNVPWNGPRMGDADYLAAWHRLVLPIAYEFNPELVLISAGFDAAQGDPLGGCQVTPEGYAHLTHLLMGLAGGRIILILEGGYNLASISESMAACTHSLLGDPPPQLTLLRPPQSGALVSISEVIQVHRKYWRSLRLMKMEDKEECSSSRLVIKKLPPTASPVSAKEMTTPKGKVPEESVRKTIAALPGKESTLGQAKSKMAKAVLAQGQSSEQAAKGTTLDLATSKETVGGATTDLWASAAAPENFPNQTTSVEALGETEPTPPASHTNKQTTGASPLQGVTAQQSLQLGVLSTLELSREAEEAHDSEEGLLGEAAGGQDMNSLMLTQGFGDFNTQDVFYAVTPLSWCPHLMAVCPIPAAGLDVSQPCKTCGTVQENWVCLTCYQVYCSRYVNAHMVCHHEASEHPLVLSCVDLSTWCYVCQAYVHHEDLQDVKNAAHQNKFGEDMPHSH

[32] = tested on: SF-295; assay: Cytotoxicity against human SF295 cells by SRB assay; format: functional; in short: as §1
[33] = Cytotoxicity against human DMS273 cells by SRB assay; format: functional; settings: DMS-273; in short: as §1
[34] = tested on: NCI-H226; assay: Cytotoxicity against human NCI-H226 cells by SRB assay; format: functional; in short: as §1
[35] = Cytotoxicity against human RXF631L cells by SRB assay; format: functional; settings: RXF 631; in short: as §1
[36] = tested on: HT-29; assay: Cytotoxicity against human HT-29 cells by SRB assay; format: functional; in short: as §1
[37] = Cytotoxicity against human OVCAR5 cells by SRB assay; format: functional; settings: OVCAR-5; in short: as §1
[38] = tested on: KM12; assay: Cytotoxicity against human KM12 cells by SRB assay; format: functional; in short: as §1
[39] = tested on: MCF7; assay: Cytotoxicity against human MCF7 cells by SRB assay; format: functional; in short: as §1
[40] = Cytotoxicity against human MKN7 cells by SRB assay; format: functional; settings: MKN-7; in short: as §1
[41] = Cytotoxicity against human OVCAR4 cells by SRB assay; format: functional; settings: OVCAR-4; in short: as §1
[42] = Cytotoxicity against human BSY1 cells by SRB assay; format: functional; settings: BSY-1; in short: as §1
[43] = tested on: NCI-H460; assay: Cytotoxicity against human NCI-H460 cells by SRB assay; format: functional; in short: as §1

CCC(C)[C@H]1NC(=O)[C@H]2CSSCC/C=C/[C@H](CC(=O)N[C@H](C)C(=O)N2)OC(=O)C[C@@H]1O (stereo not given in full)
Ratio IC50 [1]: 636

CSCC[C@H]1NC(=O)C[C@H]2/C=C/CCSSC[C@@H](NC1=O)C(=O)N[C@H](C(C)C)[C@@H](O)CC(=O)O2
GI50 [2]: 3.6 nM | GI50 [3]: 3.4 nM | GI50 [4]: 3 nM | GI50 [5]: 0.64 nM | GI50 [6]: 0.51 nM | GI50 [7]: 7.6 nM | GI50 [8]: 0.68 nM | IC50 [9]: 1.2 nM | GI50 [10]: 0.67 nM | GI50 [11]: 0.2 nM | GI50 [12]: 2.2 nM | GI50 [13]: 0.67 nM | Ratio IC50 [14]: 3 | GI50 [15]: 8.1 nM | GI50 [16]: 7.8 nM | GI50 [17]: 0.72 nM | GI50 [18]: 0.5 nM | GI50 [19]: 0.78 nM | GI50 [20]: 1.8 nM | GI50 [21]: 1.8 nM | GI50 [22]: 0.57 nM | GI50 [23]: 4.4 nM | GI50 [24]: 0.97 nM | GI50 [25]: 1.8 nM | GI50 [26]: 8.5 nM | GI50 [27]: 460 nM | GI50 [28]: 300 nM | Ratio IC50 [1]: 1640 | GI50 [29]: 0.82 nM | GI50 [30]: 2.2 nM | IC50 [31]: 1970 nM | GI50 [32]: 3 nM | GI50 [33]: 3 nM | GI50 [34]: 0.47 nM | GI50 [35]: 1.3 nM | GI50 [36]: 0.65 nM | GI50 [37]: 1 nM | GI50 [38]: 0.76 nM | GI50 [39]: 2 nM | GI50 [40]: 4.1 nM | GI50 [41]: 5.8 nM | GI50 [42]: 4 nM | GI50 [43]: 0.91 nM

CSCC[C@@H]1NC(=O)C[C@H]2/C=C/CCSSC[C@@H](NC1=O)C(=O)N[C@@H](C(C)C)[C@H](O)CC(=O)O2
GI50 [2]: 1000 nM | GI50 [3]: 4400 nM | GI50 [4]: 1300 nM | GI50 [5]: 1600 nM | GI50 [6]: 540 nM | GI50 [7]: 3700 nM | GI50 [8]: 1900 nM | IC50 [9]: 337 nM | GI50 [10]: 1700 nM | GI50 [11]: 360 nM | GI50 [12]: 410 nM | GI50 [13]: 1400 nM | GI50 [15]: 3400 nM | GI50 [16]: 1900 nM | GI50 [17]: 1800 nM | GI50 [18]: 230 nM | GI50 [19]: 1700 nM | GI50 [20]: 1800 nM | GI50 [21]: 960 nM | GI50 [22]: 1400 nM | GI50 [23]: 1600 nM | GI50 [24]: 1300 nM | GI50 [25]: 1500 nM | GI50 [26]: 1900 nM | GI50 [27]: 1700 nM | GI50 [28]: 15000 nM | GI50 [29]: 1500 nM | GI50 [30]: 1800 nM | IC50 [31]: > 10000 nM | GI50 [32]: 1600 nM | GI50 [33]: 2300 nM | GI50 [34]: 1700 nM | GI50 [35]: 4000 nM | GI50 [36]: 1400 nM | GI50 [37]: 1300 nM | GI50 [38]: 1600 nM | GI50 [39]: 1800 nM | GI50 [40]: 2100 nM | GI50 [41]: 1800 nM | GI50 [42]: 1600 nM | GI50 [43]: 1800 nM
